Blank lines part the entries; values can stand above or below the compound they belong to. Active and inactive are the calls of the source. No cut-off for these calls is given here.
Key:
HeLa [1] = test: Induction of [alpha-32P]-UTP-labeled Simian virus 40 late pre-mRNA 3' cleavage at 1 mM treated with 3' cleavage factors from human HeLa cell nuclear extract after 2 hrs by PAGE analysis; assay type: cell-based; settings: Betapolyomavirus macacae
Summary of the method: (§1)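 Radiolabeled substrate (1–5 nM) derived from the SV40 late poly(A) signal was incubated with DEAE-sepharose CPSF, CstF and CFm fractions from HeLa nuclear extract. Test agent replaced 50 mM creatine phosphate. Reaction mix contained tRNA, 2 mM EDTA, 2 mM 2′-dATP, 2.5% polyvinyl alcohol and 10 mM HEPES pH 7.9, run at 30 °C for 2 h. Products were Proteinase K-digested, extracted, precipitated and resolved by 6% denaturing PAGE.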

HeLa [2] = test: Induction of [alpha-32P]-UTP-labeled Simian virus 40 late pre-mRNA 3' cleavage treated with 3' cleavage factors from human HeLa cell nuclear extract after 2 hrs by PAGE analysis; assay type: cell-based; settings: Betapolyomavirus macacae
Summary of the method: (§2)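 Partially purified HeLa nuclear extract cleavage factors (DEAE fractions CPSF, CstF, CFm; ammonium sulfate-concentrated, dialyzed against 20 mM Na-HEPES pH 7.9 buffer) incubated with radiolabeled SV40 late poly(A) signal substrate (1–5 nM). Reaction mix: tRNA 0.1 mg/mL, 2 mM EDTA, 2 mM 2'-dATP, 2.5% polyvinyl alcohol, 10 mM HEPES pH 7.9, 25 mM ammonium sulfate, activator replacing creatine phosphate. Run 2 h at 30 °C; Proteinase K treatment, 6% denaturing gel.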

[3] = Inhibition of ABI1 (unknown origin)
[4] = Inhibition of ABI2 (unknown origin)
[5] = Inhibition of ABI2 (unknown origin) at 3 uM relative to control; design: scale not given: the % may be the effect or the level left
HeLa [6] = test: Induction of [alpha-32P]-UTP-labeled Simian virus 40 late pre-mRNA 3' cleavage at >= 100 uM treated with 3' cleavage factors from human HeLa cell nuclear extract after 2 hrs by PAGE analysis relative to control; assay type: cell-based; settings: Betapolyomavirus macacae; summary of the method: as §1
HeLa [7] = test: Induction of [alpha-32P]-UTP-labeled Simian virus 40 late pre-mRNA 3' cleavage at 25 to 200 uM treated with 3' cleavage factors from human HeLa cell nuclear extract after 2 hrs by PAGE analysis; assay type: cell-based; settings: Betapolyomavirus macacae; summary of the method: as §1
HeLa [8] = test: Induction of [alpha-32P]-UTP-labeled Simian virus 40 late pre-mRNA 3' cleavage at 50 mM treated with 3' cleavage factors from human HeLa cell nuclear extract after 2 hrs by PAGE analysis; assay type: cell-based; settings: Betapolyomavirus macacae; summary of the method: as §2
Protein phosphatase 1D = target: T1, Protein phosphatase 1D (Homo sapiens, UniProt O15297); test: Inhibition of N-terminal His-tagged human PPM1D (1 to 420) assessed as phosphoric acid release after 30 mins
T1 sequence (O15297 whole entry): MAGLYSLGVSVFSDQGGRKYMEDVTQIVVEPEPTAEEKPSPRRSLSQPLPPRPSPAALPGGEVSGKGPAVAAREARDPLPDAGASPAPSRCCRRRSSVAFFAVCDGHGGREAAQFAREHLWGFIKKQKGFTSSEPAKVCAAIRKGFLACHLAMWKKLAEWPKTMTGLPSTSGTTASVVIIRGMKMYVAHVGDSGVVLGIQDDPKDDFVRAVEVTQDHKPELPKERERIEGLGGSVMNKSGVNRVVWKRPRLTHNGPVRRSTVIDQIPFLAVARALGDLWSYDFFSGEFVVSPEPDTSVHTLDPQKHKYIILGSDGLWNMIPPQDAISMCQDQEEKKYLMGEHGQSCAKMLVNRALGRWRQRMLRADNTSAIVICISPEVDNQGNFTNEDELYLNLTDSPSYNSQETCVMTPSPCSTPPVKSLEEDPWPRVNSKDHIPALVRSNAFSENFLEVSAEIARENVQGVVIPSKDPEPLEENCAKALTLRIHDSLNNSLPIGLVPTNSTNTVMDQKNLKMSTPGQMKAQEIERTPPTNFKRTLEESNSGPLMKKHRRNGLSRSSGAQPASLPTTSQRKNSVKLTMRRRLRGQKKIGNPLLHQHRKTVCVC

HeLa [9] = test: Induction of [alpha-32P]-UTP-labeled Simian virus 40 late pre-mRNA 3' cleavage at 200 nM treated with 3' cleavage factors from human HeLa cell nuclear extract after 2 hrs by PAGE analysis; assay type: cell-based; settings: Betapolyomavirus macacae; summary of the method: as §1
HeLa [10] = test: Induction of [alpha-32P]-UTP-labeled Simian virus 40 late pre-mRNA 3' cleavage at 200 nM treated with 3' cleavage factors from human HeLa cell nuclear extract after 2 hrs by PAGE analysis in presence of calf intestinal alkaline phosphatase; assay type: cell-based; settings: Betapolyomavirus macacae
HeLa [11] = test: Induction of [alpha-32P]-UTP-labeled Simian virus 40 late pre-mRNA 3' cleavage at 200 nM treated with 3' cleavage factors from human HeLa cell nuclear extract after 2 hrs by PAGE analysis in presence of protein tyrosine phosphatase; assay type: cell-based; settings: Betapolyomavirus macacae

Compound: N[C@@H](COP(=O)(O)O)C(=O)O
- Activity (HeLa [1]): inactive

Compound: N=C(N)NCCC[C@H](N)C(=O)Nc1cnc2ccccc2c1
- Activity (HeLa [1]): inactive

Compound: CN(C)CCOP(=O)(O)O
- Activity (HeLa [2]): inactive

- IC50 [3]: 60 nM
- IC50 [4]: 70 nM
- Activity [5]: 15%
Compound: CC1=CC(=O)CC(C)(C)[C@@]1(O)/C=C/C(C)=C\C(=O)O [(+)-ABSCISIC ACID]
- Activity (HeLa [6]): 10%

Compound: N=C(N)NCCC[C@H](N)C(=O)Nc1ccc2ccccc2c1
- Activity (HeLa [7]): Active

Compound: CN(CC(=O)O)C(=N)NP(=O)(O)O
- Activity (HeLa [8]): Active

- Ki (Protein phosphatase 1D): 150 nM
Compound: CC[C@H](C)[C@@H]1NC(=O)[C@H](Cc2ccc(OP(=O)(O)O)cc2)NC(=O)[C@H](CC(=O)O)NC(=O)[C@H](CCC(=O)O)N[C@H](C(N)=O)CSCC(=O)[C@H](Cc2ccccc2)NC(=O)[C@H](COP(=O)(O)O)NC1=O
- Activity (HeLa [9]): Active
- Activity (HeLa [10]): inactive
- Activity (HeLa [11]): Active

Compound: C[N+](C)(C)CCCOP(=O)(O)O
- Activity (HeLa [2]): inactive

Compound: C[N+](C)(C)CCOP(=O)(O)O
- Activity (HeLa [1]): inactive

Compound: N=C(N)NCCC[C@H](N)C(=O)Nc1ccccc1
- Activity (HeLa [1]): inactive

Compound: CNCCOP(=O)(O)O
- Activity (HeLa [2]): inactive

Compound: N=C(N)NCCC[C@@H](C(=O)Nc1ccc2ccccc2c1)N1CCOCC1
- Activity (HeLa [7]): Active

Compound: CC(=O)N[C@@H](CCCC[N+](C)(C)C)C(=O)N[C@@H](COP(=O)([O-])O)C(=O)O
- Activity (HeLa [1]): Active

Compound: N=C(N)NCCC[C@H](N)C(=O)Nc1cccc2ccccc12
- Activity (HeLa [1]): inactive

Compound: CCNC(=N)NCCC[C@H](N)C(=O)Nc1cccc2ccccc12
- Activity (HeLa [1]): inactive

Reference: ChEMBL document CHEMBL3108742, “Structurally diverse low molecular weight activators of the mammalian pre-mRNA 3' cleavage reaction” (Bioorg Med Chem, 2014)
